Assay results: ChEMBL document CHEMBL4024748, “Development of Potent Type I Protein Arginine Methyltransferase (PRMT) Inhibitors of Leukemia Cell Proliferation” (J Med Chem, 2017)
Active and inactive are the calls of the source. No cut-off for these calls is given here.

Legend:
[1] = target: DNA (cytosine-5)-methyltransferase 1 (Homo sapiens) (UniProt P26358); assay: Inhibition of DNMT1 (unknown origin) at 50 uM incubated for 15 mins followed by substrate addition measured after 60 mins by radioisotope assay
[2] = target: Histone-lysine N-methyltransferase EHMT2 (Homo sapiens) (UniProt Q96KQ7); assay: Inhibition of G9a (unknown origin) at 50 uM incubated for 15 mins followed by substrate addition measured after 60 mins by AlphaLisa method
Outline: (§1)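 AlphaLISA. Enzyme and substrate in 1x assay buffer, compound at 1% DMSO final. Enzyme preincubated with compound 15 min at room temperature, then substrate added. Reaction 60 min at room temperature, then bead mix added and incubated 60 min under subdued light before signal read.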

[3] = target: Histone acetyltransferase KAT2A (Homo sapiens) (UniProt Q92830); assay: Inhibition of GCN5 (unknown origin) at 50 uM incubated for 15 mins followed by substrate addition measured after 60 mins by radioisotope assay
[4] = target: Protein arginine N-methyltransferase 8 (Homo sapiens, UniProt Q9NR22); assay: Inhibition of PRMT8 (unknown origin) incubated for 15 mins followed by substrate addition measured after 60 mins by AlphaLisa method
Outline: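 AlphaLISA IC50 run. Compound dispensed to 1% DMSO final, enzyme in 1x assay buffer preincubated 15 min at room temperature. Substrate added and reacted 60 min at RT, then AlphaLISA bead mix added for 60 min at RT in subdued light. IC50 taken from the dose-response fit.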

[5] = target: Protein arginine N-methyltransferase 1 (Rattus norvegicus, UniProt Q63009); assay: Inhibition of rat His-tagged PRMT1 (11 to 353 residues) expressed in Escherichia coli BL21(DE3) using biotinylated H4 peptide (1 to 21 residues) as substrate preincubated for 15 mins followed by substrate addition measured after 60 mins in presence of [3H]SAM by microbeta counting method
Outline: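 Radiometric assay in modified Tris buffer. His6-rPRMT1(11–353) preincubated with compound 15 min at RT, then substrate and [3H]-SAM added. Reaction 60 min at RT, stopped with cold stop solution, transferred to Flashplate for 60 min, washed with water/0.1% Tween-20, counted on Microbeta. IC50 from curve fit.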

MV4-11 [6] = assay: Antiproliferative activity against human MV4-11 cells assessed as decrease in cell viability measured at day 12 by Cell-Titer Glo assay; type: functional, cell-based; conditions: MV4-11, 288 h
Outline: (§2)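 Cells kept at 37°C, 5% CO2, exposed to compound or DMSO control for 96 h. Viability read by CellTiter-Glo luminescence after 2 min shaking to lyse and 10 min at room temperature. Triplicate wells, normalised to control cells. For long-term growth, log-phase seeding densities; cells counted and replated to the starting density with fresh compound on days 4 and 8.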

MV4-11 [7] = assay: Upregulation of MNDA mRNA levels in human MV4-11 cells by qRT-PCR analysis; type: functional, cell-based
Outline: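 Treated MV4-11 cells analysed by SYBR Green qRT-PCR, with B2M as internal control. Fold change calculated by the ΔΔCt method. Samples run in triplicate and reported as mean ± SD.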

[8] = target: Protein arginine N-methyltransferase 6 (Homo sapiens, UniProt Q96LA8); assay: Inhibition of PRMT6 (unknown origin) incubated for 15 mins followed by substrate addition measured after 60 mins by AlphaLisa method; outline: as §1
KOPN-8 = assay: Cytotoxicity against human KOPN8 cells assessed as decrease in cell viability after 96 hrs by Cell-Titer Glo assay; type: functional, cell-based; outline: as §2
[9] = target: Histone-lysine N-methyltransferase, H3 lysine-79 specific (Homo sapiens) (UniProt Q8TEK3); assay: Inhibition of DOT1L (unknown origin) at 50 uM incubated for 15 mins followed by substrate addition measured after 60 mins by Alpha screen assay
Outline: (§3)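 DOT1L by AlphaScreen. Enzyme and substrate in 1x assay buffer, compound at 1% DMSO final. Enzyme preincubated with compound 15 min at room temperature, substrate added, reaction 60 min at room temperature. Acceptor/donor bead mix added and incubated 60 min at room temperature under subdued light.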

[10] = target: Histone-lysine N-methyltransferase 2A (Homo sapiens) (UniProt Q03164); assay: Inhibition of MLL1 (unknown origin) at 50 uM incubated for 15 mins followed by substrate addition measured after 60 mins by AlphaLisa method; outline: as §1
[11] = target: Protein arginine N-methyltransferase 1 (Homo sapiens) (UniProt Q99873); assay: Inhibition of PRMT1 in human MV411 cells assessed as increase in SDMA levels after 48 hrs by Western blot analysis; type: cell-based
Outline: (§4)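 MV4-11 cells treated with compound for 48 h. ADMA, SDMA and H4R3me2a read by western blot. Blots blocked in 5% nonfat milk in PBST, primary antibodies overnight at 4°C, HRP anti-rabbit secondary at 1:10000 for 1 h.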

[12] = target: Protein arginine N-methyltransferase 1 (Rattus norvegicus) (UniProt Q63009); assay: Uncompetitive inhibition of rat His-tagged PRMT1 (11 to 353 residues) expressed in Escherichia coli BL21(DE3) using biotinylated H4 peptide (1 to 21 residues) as substrate in presence of varying concentrations of [3H]SAM
Outline: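 Kinetic mode-of-action study using the radiolabel method with His6-rPRMT1(11–353). IC50 measured at varied peptide substrate or varied SAM concentrations, with the other component fixed. 15 min enzyme–compound preincubation, then 60 min reaction at RT with [3H]-SAM, Flashplate capture and Microbeta counting.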

[13] = target: Protein arginine N-methyltransferase 1 (Rattus norvegicus) (UniProt Q63009); assay: Binding affinity to rat His-tagged PRMT1 (11 to 353 residues) expressed in Escherichia coli BL21(DE3) at 200 uM by STD-NMR spectroscopic method
Outline: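 Rat PRMT1 (11–353), N-His6, expressed in E. coli BL21(DE3) with 0.4 mM IPTG at 16°C. Purified by Ni affinity and Superdex200. NMR used 5 µM PRMT1 in phosphate buffer pH 7.4 (20 mM NaH2PO4, 20 mM Na2HPO4, 100 mM NaCl) in D2O. Ligand at 200 µM in 5% DMSO-d6. CPMG run with 5, 2 and 1 µM PRMT1, plus STD.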

MRC5 = assay: Cytotoxicity against human MRC5 cells assessed as decrease in cell viability at 6.25 to 25 uM after 96 hrs by Cell-Titer Glo assay; type: cell-based; conditions: mrc5, 96 h
Outline: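 Normal HUV-EC-C, MRC-5 and RCTEC cells at 37°C, 5% CO2, given compound or DMSO control for 96 h. Viability by CellTiter-Glo luminescence after 2 min shaking and 10 min at room temperature. Triplicate wells, normalised to control cells.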

MV4-11 [14] = assay: Downregulation of MEIS1 mRNA levels in human MV4-11 cells by qRT-PCR analysis; type: functional, cell-based
Outline: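 MV4-11 cells treated with compound. mRNA measured by SYBR Green qRT-PCR with B2M as internal control. Fold change from ΔΔCt. Samples run in triplicate, mean ± SD.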

[15] = target: Histone-lysine N-methyltransferase, H3 lysine-79 specific (Homo sapiens) (UniProt Q8TEK3); assay: Inhibition of DOT1L (unknown origin) at 100 uM incubated for 15 mins followed by substrate addition measured after 60 mins by Alpha screen assay; outline: as §3
MV4-11 [16] = assay: Antiproliferative activity against human MV4-11 cells assessed as decrease in cell viability at 0.1 to 1000 uM by Cell-Titer Glo assay; type: functional, cell-based; conditions: TDE = time-dependent effect; outline: as §2
[17] = target: Protein arginine N-methyltransferase 1 (Homo sapiens) (UniProt Q99873); assay: Inhibition of PRMT1 in human MV411 cells assessed as reduction in ADMA levels after 48 hrs by Western blot analysis; type: cell-based; outline: as §4

Chain of Protein arginine N-methyltransferase 1 (Homo sapiens) (Q99873 whole entry, looked up): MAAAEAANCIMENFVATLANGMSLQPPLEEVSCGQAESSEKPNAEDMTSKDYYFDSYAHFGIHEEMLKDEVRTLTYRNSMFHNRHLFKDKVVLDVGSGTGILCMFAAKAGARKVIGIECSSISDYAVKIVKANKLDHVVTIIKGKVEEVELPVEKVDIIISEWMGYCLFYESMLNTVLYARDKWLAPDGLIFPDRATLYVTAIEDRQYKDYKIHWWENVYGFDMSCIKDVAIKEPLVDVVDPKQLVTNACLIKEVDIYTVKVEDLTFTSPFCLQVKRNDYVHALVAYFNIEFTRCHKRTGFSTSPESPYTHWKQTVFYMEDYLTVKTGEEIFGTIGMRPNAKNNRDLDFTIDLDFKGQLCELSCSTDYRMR
Chain of Histone-lysine N-methyltransferase, H3 lysine-79 specific (Homo sapiens) (Q8TEK3 whole entry, looked up): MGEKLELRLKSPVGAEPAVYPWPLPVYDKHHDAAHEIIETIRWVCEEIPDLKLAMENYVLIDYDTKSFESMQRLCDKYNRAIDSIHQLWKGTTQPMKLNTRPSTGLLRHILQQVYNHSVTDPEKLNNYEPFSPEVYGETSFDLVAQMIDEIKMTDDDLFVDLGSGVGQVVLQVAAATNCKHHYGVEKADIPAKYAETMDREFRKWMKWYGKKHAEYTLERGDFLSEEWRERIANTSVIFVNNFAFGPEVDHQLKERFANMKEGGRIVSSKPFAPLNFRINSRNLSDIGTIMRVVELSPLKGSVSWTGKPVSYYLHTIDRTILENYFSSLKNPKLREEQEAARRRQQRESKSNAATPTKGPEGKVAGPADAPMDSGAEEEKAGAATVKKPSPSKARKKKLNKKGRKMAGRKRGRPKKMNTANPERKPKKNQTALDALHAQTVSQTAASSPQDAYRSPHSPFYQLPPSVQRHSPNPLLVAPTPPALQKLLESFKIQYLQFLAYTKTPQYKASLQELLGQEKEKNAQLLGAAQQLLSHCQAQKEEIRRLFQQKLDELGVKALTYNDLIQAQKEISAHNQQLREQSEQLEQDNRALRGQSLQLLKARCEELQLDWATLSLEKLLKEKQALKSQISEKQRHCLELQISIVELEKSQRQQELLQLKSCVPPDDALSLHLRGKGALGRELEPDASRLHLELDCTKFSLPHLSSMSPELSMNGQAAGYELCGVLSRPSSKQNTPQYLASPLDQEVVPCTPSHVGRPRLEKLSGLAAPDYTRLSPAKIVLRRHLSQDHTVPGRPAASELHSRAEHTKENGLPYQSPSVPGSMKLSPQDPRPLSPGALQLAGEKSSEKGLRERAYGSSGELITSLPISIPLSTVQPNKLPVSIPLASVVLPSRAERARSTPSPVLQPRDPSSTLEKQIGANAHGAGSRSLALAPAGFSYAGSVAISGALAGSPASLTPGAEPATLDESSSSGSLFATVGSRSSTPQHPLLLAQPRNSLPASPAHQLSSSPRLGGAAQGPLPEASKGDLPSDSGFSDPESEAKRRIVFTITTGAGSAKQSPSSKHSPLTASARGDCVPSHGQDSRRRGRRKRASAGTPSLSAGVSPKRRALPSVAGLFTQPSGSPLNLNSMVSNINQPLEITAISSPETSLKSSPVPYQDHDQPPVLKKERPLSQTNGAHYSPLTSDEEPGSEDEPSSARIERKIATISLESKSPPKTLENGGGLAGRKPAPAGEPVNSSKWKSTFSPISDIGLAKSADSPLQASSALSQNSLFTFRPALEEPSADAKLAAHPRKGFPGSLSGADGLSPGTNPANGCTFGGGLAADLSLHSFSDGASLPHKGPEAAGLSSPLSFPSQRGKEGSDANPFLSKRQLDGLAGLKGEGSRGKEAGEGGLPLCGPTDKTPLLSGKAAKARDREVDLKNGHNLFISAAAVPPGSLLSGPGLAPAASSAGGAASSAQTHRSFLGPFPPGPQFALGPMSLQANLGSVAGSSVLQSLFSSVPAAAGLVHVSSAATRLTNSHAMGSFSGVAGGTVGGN
Chain of Protein arginine N-methyltransferase 1 (Rattus norvegicus) (Q63009 whole entry, looked up, the tested form may be a part): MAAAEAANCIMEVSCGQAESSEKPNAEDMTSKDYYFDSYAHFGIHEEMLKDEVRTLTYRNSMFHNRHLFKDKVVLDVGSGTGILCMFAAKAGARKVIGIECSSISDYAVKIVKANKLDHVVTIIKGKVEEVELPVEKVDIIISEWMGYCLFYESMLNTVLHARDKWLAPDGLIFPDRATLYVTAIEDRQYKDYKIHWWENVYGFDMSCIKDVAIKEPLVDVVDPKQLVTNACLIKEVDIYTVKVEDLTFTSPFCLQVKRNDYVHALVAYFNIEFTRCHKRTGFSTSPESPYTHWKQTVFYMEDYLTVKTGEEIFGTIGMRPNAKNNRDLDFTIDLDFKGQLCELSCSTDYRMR
Chain of Protein arginine N-methyltransferase 6 (Q96LA8 whole entry): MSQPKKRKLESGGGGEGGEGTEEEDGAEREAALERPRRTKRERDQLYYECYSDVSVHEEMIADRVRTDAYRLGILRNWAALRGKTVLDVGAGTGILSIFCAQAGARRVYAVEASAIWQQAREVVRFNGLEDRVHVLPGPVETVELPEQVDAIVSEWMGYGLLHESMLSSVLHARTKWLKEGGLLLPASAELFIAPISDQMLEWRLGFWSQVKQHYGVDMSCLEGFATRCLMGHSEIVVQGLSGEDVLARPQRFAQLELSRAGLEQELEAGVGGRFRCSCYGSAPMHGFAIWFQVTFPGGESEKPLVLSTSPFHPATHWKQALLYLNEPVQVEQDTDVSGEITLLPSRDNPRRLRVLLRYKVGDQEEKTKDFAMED
Chain of Histone-lysine N-methyltransferase EHMT2 (Homo sapiens) (Q96KQ7 whole entry): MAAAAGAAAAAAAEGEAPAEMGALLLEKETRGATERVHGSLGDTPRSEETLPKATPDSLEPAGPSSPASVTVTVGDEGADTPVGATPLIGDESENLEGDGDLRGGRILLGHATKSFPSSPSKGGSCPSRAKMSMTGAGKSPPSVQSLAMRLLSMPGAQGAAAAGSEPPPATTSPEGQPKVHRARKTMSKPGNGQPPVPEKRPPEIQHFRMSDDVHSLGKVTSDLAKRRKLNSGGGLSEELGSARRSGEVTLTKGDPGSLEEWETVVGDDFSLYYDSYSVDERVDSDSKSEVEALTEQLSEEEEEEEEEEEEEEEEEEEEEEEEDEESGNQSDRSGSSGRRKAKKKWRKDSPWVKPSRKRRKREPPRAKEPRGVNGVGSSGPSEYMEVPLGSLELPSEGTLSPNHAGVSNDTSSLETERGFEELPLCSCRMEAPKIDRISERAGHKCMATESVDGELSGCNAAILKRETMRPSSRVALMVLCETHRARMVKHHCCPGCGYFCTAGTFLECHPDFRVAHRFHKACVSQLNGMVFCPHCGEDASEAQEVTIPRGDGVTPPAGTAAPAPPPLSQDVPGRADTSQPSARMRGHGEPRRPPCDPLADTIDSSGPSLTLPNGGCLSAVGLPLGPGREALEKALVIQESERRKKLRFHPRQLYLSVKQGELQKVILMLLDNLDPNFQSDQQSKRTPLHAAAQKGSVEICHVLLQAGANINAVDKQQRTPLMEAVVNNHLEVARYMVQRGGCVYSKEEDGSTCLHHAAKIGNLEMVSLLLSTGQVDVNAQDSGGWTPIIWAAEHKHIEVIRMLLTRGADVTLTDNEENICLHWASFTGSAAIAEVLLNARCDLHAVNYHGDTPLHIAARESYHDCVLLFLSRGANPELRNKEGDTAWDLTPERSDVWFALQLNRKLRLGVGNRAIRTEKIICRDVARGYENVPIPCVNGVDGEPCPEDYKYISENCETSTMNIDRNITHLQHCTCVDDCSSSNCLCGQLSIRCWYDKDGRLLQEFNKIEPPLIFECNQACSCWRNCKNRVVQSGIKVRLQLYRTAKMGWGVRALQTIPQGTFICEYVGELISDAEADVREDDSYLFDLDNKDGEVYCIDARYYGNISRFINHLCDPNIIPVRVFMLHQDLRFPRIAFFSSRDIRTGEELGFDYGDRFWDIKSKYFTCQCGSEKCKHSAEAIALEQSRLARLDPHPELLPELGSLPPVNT
Chain of Protein arginine N-methyltransferase 8 (Q9NR22 whole entry): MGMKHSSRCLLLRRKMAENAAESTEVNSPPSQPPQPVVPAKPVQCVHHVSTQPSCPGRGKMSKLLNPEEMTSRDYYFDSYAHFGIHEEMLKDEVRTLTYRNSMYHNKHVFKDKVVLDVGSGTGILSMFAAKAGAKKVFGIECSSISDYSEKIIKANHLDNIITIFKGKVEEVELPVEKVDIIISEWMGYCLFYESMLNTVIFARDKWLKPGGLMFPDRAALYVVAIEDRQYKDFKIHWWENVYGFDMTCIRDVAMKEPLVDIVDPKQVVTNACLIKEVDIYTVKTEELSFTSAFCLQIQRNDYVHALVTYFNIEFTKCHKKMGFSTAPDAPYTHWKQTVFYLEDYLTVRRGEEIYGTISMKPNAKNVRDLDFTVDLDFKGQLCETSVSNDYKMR
Chain of Histone acetyltransferase KAT2A (Homo sapiens) (Q92830 2-837 limits assumed): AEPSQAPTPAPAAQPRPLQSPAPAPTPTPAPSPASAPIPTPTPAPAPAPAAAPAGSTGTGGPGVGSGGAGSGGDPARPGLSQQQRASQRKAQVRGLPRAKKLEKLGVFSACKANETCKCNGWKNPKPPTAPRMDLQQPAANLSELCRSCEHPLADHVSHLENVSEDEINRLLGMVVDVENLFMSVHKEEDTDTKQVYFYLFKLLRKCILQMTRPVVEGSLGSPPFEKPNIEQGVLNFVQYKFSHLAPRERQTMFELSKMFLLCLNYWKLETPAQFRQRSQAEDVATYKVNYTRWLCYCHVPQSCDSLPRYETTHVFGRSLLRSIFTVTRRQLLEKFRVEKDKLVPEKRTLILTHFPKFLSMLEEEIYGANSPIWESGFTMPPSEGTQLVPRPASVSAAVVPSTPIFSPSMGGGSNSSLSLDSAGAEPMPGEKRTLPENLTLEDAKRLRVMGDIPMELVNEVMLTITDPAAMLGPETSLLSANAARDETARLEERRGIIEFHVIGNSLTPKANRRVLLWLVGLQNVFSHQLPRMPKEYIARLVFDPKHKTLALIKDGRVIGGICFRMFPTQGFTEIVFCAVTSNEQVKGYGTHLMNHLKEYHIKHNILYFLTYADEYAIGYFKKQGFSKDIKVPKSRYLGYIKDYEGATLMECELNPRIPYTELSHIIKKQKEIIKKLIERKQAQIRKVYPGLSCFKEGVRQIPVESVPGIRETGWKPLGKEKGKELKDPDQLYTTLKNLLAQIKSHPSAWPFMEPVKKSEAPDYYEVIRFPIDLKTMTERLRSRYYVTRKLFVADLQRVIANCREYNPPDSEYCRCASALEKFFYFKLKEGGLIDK

inhibition [1]: Active
inhibition [2]: Active
inhibition [3]: Active
IC50 [4]: 1.1 nM
IC50 [5]: 5.3 nM
IC50 (MV4-11 [6]): 810 nM
IC50 [8]: 1.2 nM
inhibition [9]: Active
inhibition [10]: Active
inhibition [11]: Dose-dependent effect
inhibition [12]: Active
Activity [13]: Active
inhibition [15]: Active
inhibition [17]: Dose-dependent effect
SMILES: CN(CCN)Cc1ccccc1Sc1ccccc1Cl
Activity (MV4-11 [7]): Active
Activity (KOPN-8): Dose-dependent effect
Activity (MRC5): Non-Toxic
Activity (MV4-11 [14]): Dose-dependent effect
Activity (MV4-11 [16]): Tde
